This is one part of a sample in which hits are shown more often than they occur.
Biofilm kill mix: mixtures killing C. albicans biofilm; hit rate 0.02% among 120,000; inhibition, % at 7.6 µM; C. albicans biofilm persisters + clotrimazole, fluorescence viability; primary screen in compound mixtures of four per well; AID 1242;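 active means inhibition above 30.3% in the primary screen of four-compound pools, then above 30% when the compound was retested; inconclusive means passed the primary limit but could not be retested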;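 further: compounds exposed to preformed 24 h biofilms for 48 h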
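Incubation: 24 h biofilm formation, then 48 h compound exposure, 37 °C | Material: C. albicans biofilms | Buffer or medium: RPMI/MOPS medium, pH 7.0 | Measured by: 2-h Alamar Blue fluorescence, 535/590 nm excitation/emission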
ROMK primary: modulates human ROMK potassium channel activity. P48048. Tet-inducible ROMK, thallium flux fluorescence; actives lie on both sides. B-score at 10 µM. hit rate 2% among 130,000. AID 1918;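 active means signal ratio slope over the read window, or its plate-corrected B-score, at least 3 SD from the plate mean, either direction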;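 further: B-score of the F/F0 ratio slope over 7 to 12 s after thallium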
Target sequence (P48048 whole entry, looked up): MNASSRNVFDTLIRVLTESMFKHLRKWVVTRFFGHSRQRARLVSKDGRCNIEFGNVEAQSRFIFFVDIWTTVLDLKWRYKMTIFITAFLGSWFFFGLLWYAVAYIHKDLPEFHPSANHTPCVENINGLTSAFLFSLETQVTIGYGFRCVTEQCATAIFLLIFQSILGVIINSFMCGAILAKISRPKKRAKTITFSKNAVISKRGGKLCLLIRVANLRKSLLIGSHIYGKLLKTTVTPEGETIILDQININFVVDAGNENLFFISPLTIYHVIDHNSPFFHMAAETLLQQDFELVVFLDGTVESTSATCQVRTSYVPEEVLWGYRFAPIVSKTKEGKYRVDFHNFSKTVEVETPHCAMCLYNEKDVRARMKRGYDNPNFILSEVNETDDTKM
Pf gamet viab: kills late stage P. falciparum gametocytes; P. falciparum stage V gametocytes, ATP luminescence, 24 h; inhibition, % at 10.9 µM; hit rate 0.065% among 150,000; AID 743093;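 active means inhibition above the mean plus 3 SD of compounds within the control limits, set per campaign, cut at about 38% in these data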
ROMK hit retest: retested hit modulating human ROMK potassium channel. normalized thallium flux (F/F0 slope) at 10 µM. shares compounds with ROMK primary. hit rate 54% among 3,000. ROMK thallium flux, fluorescence ratio; hits give low values;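 active means Flux at 10 µM at least 3 SD below or above vehicle control mean in one or both replicates; inconclusive means no clear call, values can overlap the other calls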
Numbers stand for hits; 0 = inactive; ? = inconclusive; - = not tested or not shown.

SMILES | Biofilm kill mix | ROMK primary | Pf gamet viab | ROMK hit retest
COc1ccc(CNC(=O)Cn2nnc(-c3ccc(NC(=O)C4CCCCC4)cc3)n2)cc1 | 0 | - | 0 | -
COc1cc(C=O)ccc1OCc1ccccc1Br | 0 | 0 | - | -
O=C(COC(=O)CNC(=O)c1ccccc1)Nc1ccc(S(=O)(=O)N2CCOCC2)cc1 | 0 | 0 | 0 | -
N#C/C(=C\c1ccccc1[N+](=O)[O-])C(=O)Nc1ccc(S(N)(=O)=O)cc1 | 0 | - | 0 | -
Cc1c(NC(=O)/C(C#N)=C/c2ccc(-c3ccc(Cl)c(Cl)c3)o2)c(=O)n(-c2ccccc2)n1C | 0 | 0 | 0 | -
O=C(CSc1ccc(Cl)cc1)N/N=C/c1cccnc1 | 0 | 0 | 0 | -
O=c1c2ccccc2nc(SCc2ccncc2)n1CC1CCCO1 (stereo not drawn) | 0 | 0 | 0 | -
CC(C)COC(=O)/C(C#N)=C/c1c[nH]c2ccccc12 | 0 | - | 0 | 0.034
CC(C)C(NS(=O)(=O)c1cccc2nsnc12)C(=O)Nc1nccs1 (stereo not drawn) | 0 | 0 | 0 | -
CC(C)Oc1ccc(C(=O)NC(=S)Nc2ccc(Cl)c(C(=O)O)c2)cc1 | 0 | 0 | 0 | -
CCOC(=O)C1=C(O)C(=O)N(c2ccc(S(N)(=O)=O)cc2)C1c1ccccc1 (stereo not drawn) | - | - | 0 | 0
CSc1nccc(-c2nn(-c3ccc(C)cc3)ccc2=O)n1 | - | 4.4 | 0 | 0
COc1ccccc1N1CCN(c2nc(-c3ccccc3)cc(C(F)(F)F)n2)CC1 | - | 0 | - | -
COC(=O)CCC(=O)NC(=S)Nc1ccccc1F | 0 | 0 | 0 | -
COc1ccc2nccc(C(N)=O)c2c1 | 0 | - | 0 | -
Cc1ccc(C2=NOC(=O)/C2=C\c2ccc(C)o2)cc1 | 0 | -3.7 | 0 | 0.039
OCCSc1nc(-c2ccccc2)nc2ccc(F)cc12 | 0 | 0 | 0 | -
CCOC(=O)c1n[nH]c2ccccc12 | - | 2.2 | 0 | 0
O=C1CCCC(O)=C1Sc1ccccc1C(=O)O | 0 | 0 | - | -
CSCCC(=O)Nc1cc(S(=O)(=O)N2CCOCC2)ccc1N1CCN(C)CC1 | 0 | 0 | 0 | -
COc1cc(/C=C(\C#N)C(N)=O)ccc1OS(=O)(=O)c1ccc(C)cc1 | 0 | - | 0 | 0.041
OCCN1CCOCCOc2ccccc2OCCOCC1 | - | - | 0 | -
COc1cccc(CNCc2ccc(OC)cc2OC)c1 | - | - | 0 | -
CCN1/C(=C2\SC(=S)N(Cc3ccccc3)C2=O)Sc2ccccc21 | 0 | - | 0 | -
CCN(CC)CCNC(=O)c1ccc(NC(=O)COc2ccccc2F)cc1 | 0 | 1.9 | 0 | 0
SMILES | Biofilm kill mix | ROMK primary | Pf gamet viab | ROMK hit retest
Cc1ccc(S(=O)(=O)NC(=O)c2cc(C)n(C3CC3)c2C)cc1 | 0 | 0 | 0 | -
CCCCCCN1C=CC=C/C1=C/C=C(C#N)C#N | 0 | -6.9 | 0 | 0.046
CCOC(=O)Cn1nnnc1C(C(C)C)N(Cc1cccs1)Cc1cc2cc(C)ccc2[nH]c1=O (stereo not drawn) | - | 0 | 0 | -
CCN(CC)C(=O)C1CCCN(c2ccc([N+](=O)[O-])cc2/C=N/NC(=O)c2ccccc2)C1 (stereo not drawn) | 0 | 0 | 0 | -
Cc1cccc(Oc2ccc(NC(=O)c3ccccc3C(=O)O)cc2)c1C | 0 | 1.6 | 0 | 0
CCOC(=O)c1sc(NC(=O)COC(=O)C(CCSC)NC(C)=O)nc1C (stereo not drawn) | 0 | 0 | 0 | -
COc1ccc2c(C(=O)CCl)c[nH]c2c1 | 0 | - | 0 | -
CC1=NOC(=O)/C1=C\c1ccc(-c2ccc(Br)cc2C(=O)O)o1 | 0 | 0 | - | -
CCC(C)NC(=O)CSc1nc2c(sc3ccccc32)c(=O)n1CCCN1CCOCC1 (stereo not drawn) | - | 2.6 | 0 | 0
COC(=O)/C(=C/c1c[nH]c2ccccc12)[N+](=O)[O-] | - | -3.8 | - | 0.062
COc1ccc2c(c1OC)C(=O)OC2Nc1nc(-c2cc3cc([N+](=O)[O-])ccc3oc2=O)cs1 (stereo not drawn) | 0 | - | 0 | -
CCCCCN1C=CC=C/C1=C\C=C(C#N)C#N | 0 | - | 0 | -
CCOC(=O)c1c(C)n(-c2ccccc2)c2ccc(O)c(CN(C)C)c12 | 0 | -1.8 | - | ?
CC1C(=O)C(C)C(c2ccc(Cl)cc2)NC1c1ccc(Cl)cc1 (stereo not drawn) | - | - | 0 | -
CCOC(=O)c1n[nH]c(=O)c2ccccc12 | 0 | 0 | 0 | -
O=C(Nc1ccc(F)cc1)Nc1ccc(NC(=O)c2ccccc2O)cc1 | 0 | -11 | 0 | 0
COc1ccc(/C=C/C(=O)c2cc(Br)ccc2OC(=O)c2ccco2)cc1OC | 0 | 0 | 0 | 0
CN(C)CC(CCC(CN(C)C)C(=O)c1ccccc1)C(=O)c1ccccc1 (stereo not drawn) | 0 | -3.2 | - | 0.044
COc1ccc(C(CC(=O)c2ccccc2)CC(=O)c2ccccc2)cc1OC | 0 | 0 | - | -
COc1ccc(S(=O)(=O)N2CCC(C(=O)Nc3c(F)cccc3F)CC2)cc1 | - | - | - | 0
CCOC(=O)c1c(O)cc(C)[nH]c1=O | 0 | - | 0 | -
N#Cc1ccc(NC(=O)Nc2ccc(Cl)cc2)cc1 | - | - | 0 | -
CCCCCCCn1c2c(c(=N)c3c1CCC3)CCCC2 | 0 | 0 | 0 | -
CC(C)C(=O)c1cn(CC(=O)NCc2ccco2)c2ccccc12 | 0 | 0 | 0 | -
O=C(NCc1ccco1)C1CC(c2ccc(F)cc2)=NO1 (stereo not drawn) | 0 | - | 0 | -
SMILES | Biofilm kill mix | ROMK primary | Pf gamet viab | ROMK hit retest
C=CCn1nnnc1-c1cc(Cl)cc(Cl)c1 | 0 | 0 | - | -
CC1C(=NO)C(C)C(c2ccc(N(C)C)cc2)NC1c1ccc(N(C)C)cc1 (stereo not drawn) | - | -4.4 | - | 0.067
CC(C(=O)NC(=O)NC1CCCCC1)N1CCN(C(c2ccccc2)c2ccccc2)CC1 (stereo not drawn) | - | -3.3 | 0 | 0.057
COc1cc(/C=N/NC(=O)c2ccc(F)cc2)ccc1OC(=O)c1ccco1 | 0 | 0 | 0 | -
C=CCN(C(=O)CNC(=O)c1cccs1)C(C(=O)NC1CCCCC1)c1cccnc1 (stereo not drawn) | 0 | 0 | 0 | -
O=C(Nc1ccccc1N1CCOCC1)c1cc2c(s1)CCCCC2 | 0 | - | 0 | -
COc1ccc(C(N)=S)cc1 | 0 | 0 | 0 | -
CC(C)(CNC(=O)COc1ccccc1Cc1ccccc1)N1CCOCC1 | 0 | 0 | 0 | -
Cc1sc(NC(=O)CN2CCOCC2)c(C#N)c1C | 0 | 0 | 0 | -
NC(=O)Cc1ccc(Nc2nnc(-c3ccc(O)cc3)c3ccccc23)cc1 | 0 | - | - | -
Cn1ccnc1C(=O)c1cc(SCC(=O)N2CCOCC2)nc2ccccc12 | 0 | 0 | 0 | -
CCO[C@@H]1OC(C(=O)Nc2ccccc2)=C[C@H](C2CC2)[C@H]1CCCO | 0 | - | 0 | -
CC(=O)NC(CC(=O)Nc1cccc(S(=O)(=O)N2CCCCC2)c1)c1ccccc1 (stereo not drawn) | - | 0 | - | -
C(#CCN1CCC(Cc2ccccc2)CC1)COCCOCc1ccccc1 | 0 | -3 | 0 | 0.063
CS(=O)(=O)c1cccc(-c2csc(N3CCC(C(N)=O)CC3)n2)c1 | - | - | 0 | -
COCCn1nnnc1CN(Cc1ccco1)Cc1cc2cc3c(cc2[nH]c1=O)OCO3 | - | - | 0 | -
c1ccc(COCCN2CCN(CCOCc3ccccc3)CC2)cc1 | - | 0 | - | -
CCOc1ccc(Br)cc1/C=N/O | - | 0 | - | -
COc1cc2c(cc1OC)CN(C(=O)c1sc(-c3cnccn3)nc1C)CC2 | 0 | - | 0 | -
CCCCCc1nc2c(c(=O)c3ccccc3n2C)c(=O)n1Cc1ccc(OC)cc1 | 0 | - | 0 | -
O=C(NCCC1=CCCCC1)C(=O)NCC(c1ccco1)N1CCN(c2ccc(F)cc2)CC1 (stereo not drawn) | 0 | 0 | - | -
CCOC(=O)CSc1nnc(CNc2ccc(Cl)cc2)n1Cc1ccccc1 | 0 | -3.8 | - | 0.063
COc1ccc(C2SCC(C(=O)O)N2C(C)=O)cc1 (stereo not drawn) | - | 0 | - | -

Screening results deposited in PubChem by several laboratories.
